# Reference: paper PMC6743453 (Molecular Biology of the Cell, 2019)
# Entries after “also recorded” stand apart in the source; their conditions may differ.
# Legend:
# [1] = system: endogenous OCRL (mouse brain extracts); assay: GST-F&H peptide pull down of endogenous OCRL from mouse brain extracts; type: binding; details: GST fusions of 13 amino acid F&H motif peptides, Ses2 and APPL1 as positive controls
# [2] = system: human OCRL ASHRhoGAP domain; assay: Peptide array overlay with GST-hOCRL-ASHRhoGAP; type: binding; details: summary statement, test not specified at the place
# [3] = system: F&H surface of Dd5P4 (GFP-Dd5P4 WT vs W620A); assay: GFP immunoprecipitation and mass spectrometry of GFP-Dd5P4 interactors; type: binding, Dictyostelium discoideum; details: triplicate GFP immunoprecipitates; Dd5P4- cells expressing GFP-Dd5P4 WT vs W620A; label-free quantitation
# Summary of the method: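 Cells were grown to 80% confluency in HL5 (glucose, vitamins, trace elements), with fusion strains under 5 µg/ml G418. Lysis buffer: 20 mM Tris pH 8, 10% glycerol, 100 mM NaCl, 1 mM EDTA, 1 mM DTT. Untransfected WT cells served as negative control. Beads were digested overnight with trypsin at 37°C, then StageTip-desalted. C18 nanoLC used a 95-min 5–30% acetonitrile gradient into a Q Exactive, with data-dependent top-10 MS/MS.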
# [4] = system: endogenous OCRL (Cos7 cells); assay: Frabin-GFP anti-GFP co-immunoprecipitation with endogenous OCRL in Cos7 cells; type: binding; details: full length Frabin-GFP, GFP-trap beads, Western blot
# Summary of the method: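 Frabin-GFP expressed in Cos7 cells by nucleofection, then pulled down on GFP-trap beads and washed extensively. Western blot detected Frabin-GFP with anti-GFP antibody and endogenous OCRL with mouse anti-human OCRL antibody.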
Molecule,enrichment in GFP-Dd5P4 immunoprecipitates [3],further results
AFHQRHETFRNAI* [Frabin],–,enrichment of endogenous OCRL by GST-F&H peptide [1]: specifically enriched endogenous OCRL; strength of Frabin F&H peptide interaction with OCRL [2]: strong
DDB_G0284853: mycBP2/Highwire-like protein of D. discoideum,"specifically enriched in precipitates from GFP-Dd5P4-expressing cells versus negative control precipitates, but not in precipitates from GFP-Dd5P4^W620A-expressing cells",–
GxcU: putative Rho-GEF of D. discoideum (protein) MDTKNKEILGSTIKAWIGRKRYKTMMVNKTNRDKVAKEILDTEQIYVRNLETIVQFYLKPLRNINPPLLSPKSIQIIFGHIEDLLSLNTELLTSIQDRMTTWYQDKRLGDIFTKMAPYLKVYTEYCGNYDKAVARLKQKSDESRDLQMFLKRVTSENSFGLDLNSLLVTPIQRIPRYKLLLQSLIQLTPVEFSDYPTLAKALENVALVADHINESIREKQNSEKILTIQKRFTGQCPPLLAPLRTFIREGSLTKVCRKDHKKRWFILFSDALVYGNRIDTAVGNPIYKFHRLLPLSNTKIANLDDTKHKNSFQLIHPIKSFTLIADTEQEKSSWMNSFSDAQNFLLRNEGSVARMNKQYRSINILKPKEEETVSTAPVWIPDSEAIQCMECTIKFTTIRRRHHCRRCGNVVCGKCSEQKWTLDQYKKDARVCKTCYNYLSISSSRSNENNVSSSNNLSTPTSTFTATTATATAPFGTLTDGASLADVSSDSEGEDNSSSINDSNPDMPIINGLSSIQIDNTPVILNTVNPSPPLLSQPQPQQPQQPQLQPLQQPLQQPPQPPQPPQTNHKSFIATHTAYNKENSLKSTSPSSSFIETSTSTSASTSTSTSTSTSTSTSTSTSTSTSTSNSTSNSTLTPGPPMLSKSNAGNSSLLDFCKSYIQNSPNVSPAKVEKHKHSSSSSSASNSPMQSRTNLDIPSTTTTSTSKGSISPTQSSESIVLPELKPITHDPLVTSNNSSSTLKVNQPIQHTNSSSKLNVIVSTPQTTQTTENNVNNTNTNTTTTNNNNNNNNNNNNNNNNNNNNNNNNNNNNSDVSSPKPTTKSLPPTPPTKKLPPTPPPKPLPPQPTLPQQPTLPPQPNLPPQPNLPPQPNLPPQPNLPPQPNLPQQPDLSQPPPQQQQQPTLDQAPPRPPKPNQDSRSQSFLCISSTVNSTPPTPPPKRIISTHPANTSFIYQPQQYVSSPNINNVPPPLPPPRIKSQAPIQRD,"specifically enriched in precipitates from GFP-Dd5P4-expressing cells versus negative control precipitates, but not in precipitates from GFP-Dd5P4^W620A-expressing cells",–
DDB_G0275301: OCRL-Interacting Bar domain Protein of D. discoideum (protein) MFKKGLDVLSKTKNAAVSSMTELETESDEVQNAKVALKNMKWSIKLLIQLAKNYFATSDKQVQQGTAFSVILQRFSEKISHTNYIINQTLPLSDSLREVGEGIKNSSTYFQQYTQIFCDKFATNIEALYVGHVKKVATLEKQQEESRIKYNNALNYLKSTQKSGHTGTKLAEKTTEYENAKAYYEQISLNLISATNDMVNYVQREVAVQMKQFVAEQQLMVQECIKMWVIAENKLFNSQSPVNTTSTTSPNTYGDYNNNANTVNLSKLSLDKEEQPPQPYQPPQQHSPPQQTFHQSPPTDFSSQHQQYSFDQSSPQETYQPPQQQQPEGQKSPNPFDDKNPFDN,"specifically enriched in precipitates from GFP-Dd5P4-expressing cells versus negative control precipitates, but not in precipitates from GFP-Dd5P4^W620A-expressing cells",–
"Frabin-GFP: full length Frabin-GFP expressed in Cos7 cells (protein, left off: GFP, end not stated, kept) MEEIKPASASCVSKEKPSKVSDLISRFEGGSSLSNYSDLKKESAVNLNAPRTPGRHGLTTTPQQKLLSQHLPQRQGNDTDKTQGAQTCVANGVMAAQNQMECEEEKAATLSSDTSIQASEPLLDTHIVNGERDETATAPASPTTDSCDGNASDSSYRTPGIGPVLPLEERGAETETKVQERENGESPLELEQLDQHHEMKETNEQKLHKIANELLLTERAYVNRLDLLDQVFYCKLLEEANRGSFPAEMVNKIFSNISSINAFHSKFLLPELEKRMQEWETTPRIGDILQKLAPFLKMYGEYVKGFDNAMELVKNMTERIPQFKSVVEEIQKQKICGSLTLQHHMLEPVQRIPRYEMLLKDYLRKLPPDSLDWNDAKKSLEIISTAASHSNSAIRKMENLKKLLEIYEMLGEEEDIVNPSNELIKEGQILKLAARNTSAQERYLFLFNNMLLYCVPKFSLVGSKFTVRTRVGIDGMKIVETQNEEYPHTFQVSGKERTLELQASSAQDKEEWIKALQETIDAFHQRHETFRNAIAKDNDIHSEVSTAELGKRAPRWIRDNEVTMCMKCKEPFNALTRRRHHCRACGYVVCWKCSDYKAQLEYDGGKLSKVCKDCYQIISGFTDSEEKKRKGILEIESAEVSGNSVVCSFLQYMEKSKPWQKAWCVIPKQDPLVLYMYGAPQDVRAQATIPLLGYVVDEMPRSADLPHSFKLTQSKSVHSFAADSEELKQKWLKVILLAVTGETPGGPNEHPATLDDHPEPKKKSEC",–,"coprecipitation of endogenous OCRL with Frabin-GFP [4]: weak but specific interaction with endogenous OCRL; also recorded: weak, albeit specific, coprecipitation with OCRL"
"DDB_G0280015: PH domain Interacting with OCRL, 741 amino acid protein of D. discoideum (protein) MESSSMTTNNNNNNSTISPSSSTTSISTSKNNDFLTLHKAYIDEWLMVSFLPILKTTYDGENNFYDISNLNIKNVNQRNIPFSEQLFALDRQFQNLINQWEKLSRSDQQRAAKIESYQQSFYTFIDRIKSTLEKTMVELGGSLEDSNFLAAAISLKEKQSKNKRLTIMARSRISPGGTSSTQYQHQMHLTGPISIVWNEILIIITRKVNEEVVRLQTENINNNIKNINNSEFNITNDIYQFNNNNLTQANKLEINNQRQKLYQQALSNIVPMLFEWRIMMANAQKVISEEKRFKVNPFIPTTVYDHNSSSFISAPILISTTNKTATTLLNNLNNNNIINNNNNNNNNNNNNNNNNNNNNNNNNSSSNSNNNNNSPISNSPSSSSPSPSSPTLTNRPSFINYDNQNNENNINNNNNNENNIGNNNINNNNSNENSDNKFSEEINISSSPPGTSGMTNSTSNLPTIASPTSWTKAVKRPAMSSSGGNIPILNNLGTSLNNNNNNKQIQDNNNNNLNTINANSNGNNNNSSNNVNSENNNIPTGGIIKQGWMKKRGTKNKSWKKRYFILDMKKTLRYYKDNSKIPHGNNSNNSGGGSSSNNNNCNSGNNNNGLNGGSGKGDQVNGNNISLPIGNNPHFHSSSGSGIPTTSPSMSSSSTSLENNDILSSFDHLKYKGSIDLYTSLVVAIKPSTFNVNINNSGSFKEDNNSYFGMDIITPSRTWNFCCESSKSMEDWLIVLKSANK","specifically enriched in precipitates from GFP-Dd5P4-expressing cells versus negative control precipitates, but not in precipitates from GFP-Dd5P4^W620A-expressing cells",–
